{
  "source": "ChEMBL document CHEMBL2169835",
  "about": "“Flavonoid dimers as novel, potent antileishmanial agents” (J Med Chem, 2012)",
  "key": {"Leishmania donovani [1]": {"tested_on": "Leishmania donovani", "test": "Ratio of isoginkgetin IC50 to compound IC50 for axenically grown Leishmania donovani amastigotes", "type": "functional"}, "[2]": {"test": "Therapeutic index, ratio of IC50 for mouse Peritoneal macrophages to IC50 for SSG-resistant Leishmania donovani 39 amastigote infected in mouse peritoneal macrophages", "conditions": "read-out: Ratio IC50"}, "Leishmania donovani [3]": {"tested_on": "Leishmania donovani", "test": "Antimicrobial activity against SSG-resistant Leishmania donovani 39 amastigote infected in mouse peritoneal macrophages assessed as inhibition of parasite growth at 5 uM after 3 days by Giemsa staining method", "type": "functional, organism-based", "how_it_was_run": "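Coverslip-grown peritoneal macrophages were infected 24 h at 37 °C with late-log Ld39 promastigotes (20:1), washed, then exposed to 5 μM compound for 3 days at 37 °C, with a DMSO solvent control. Giemsa staining was scored as percentage of macrophages infected and amastigotes per 100 macrophages.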"}, "[4]": {"test": "Therapeutic index, ratio of IC50 for mouse Peritoneal macrophages to IC50 for SSG-resistant Leishmania donovani 39 promastigote", "conditions": "read-out: Ratio IC50", "how_it_was_run": "(§1)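 Index is PEM cytotoxicity IC50 over promastigote IC50. For PEM, cells were seeded at 2 × 10^4 per well in supplemented DMEM, given graded doses for 72 h at 37 °C, 5% CO2, and read by MTS survival.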"}, "[5]": {"test": "Therapeutic index, ratio of IC50 for mouse Peritoneal macrophages to IC50 for pentamidine-resistant Leishmania donovani AG83PentR50 promastigote", "conditions": "read-out: Ratio IC50", "how_it_was_run": "as §1"}, "[6]": {"test": "Therapeutic index, ratio of IC50 for mouse PEM cells to IC50 for wild-type Leishmania donovani AG83 promastigote", "type": "cell-based", "conditions": "read-out: Ratio IC50", "how_it_was_run": "as §1"}, "[7]": {"test": "Cytotoxicity against mouse Peritoneal macrophages cells after 72 hrs by MTS assay", "type": "cell-based", "conditions": "Peritoneal macrophage cell", "how_it_was_run": "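Primary mouse peritoneal elicited macrophages were seeded at 2 × 10^4 cells per well in DMEM with 10% heat-inactivated FBS. They were exposed to graded doses for 72 h at 37 °C in 5% CO2. Survival was read by MTS/PMS tetrazolium reduction (OD 490 nm) relative to untreated control. The IC50 was the concentration halving OD. Results are mean ± SEM of 1–4 independent experiments.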"}, "RAW264.7": {"tested_on": "RAW264.7", "test": "Cytotoxicity against mouse RAW264.7 cells after 72 hrs by MTS assay", "type": "cell-based", "conditions": "RAW264.7, 72 h", "how_it_was_run": "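RAW 264.7 murine macrophage line was plated at 1 × 10^4 cells per well in supplemented DMEM. Cells received a graded compound series for 72 h at 37 °C, 5% CO2, with a maximum of 1% DMSO. Viability was measured by MTS with PMS coupling at OD 490 nm, as percent of untreated control. The IC50 was the concentration reducing OD by half, given as mean ± SEM, N = 1–4.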"}, "Leishmania donovani [8]": {"tested_on": "Leishmania donovani", "test": "Antimicrobial activity against SSG-resistant Leishmania donovani 39 amastigote infected in mouse peritoneal macrophages assessed as inhibition of parasite growth after 72 hrs by Giemsa staining method", "type": "functional, organism-based", "conditions": "Leishmania donovani, 39, 72 h", "how_it_was_run": "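Mouse peritoneal elicited macrophages were seeded on coverslips at 1 × 10^5 cells per well in DMEM with 10% heat-inactivated FBS and left to attach overnight. They were infected overnight with late-log Ld39 promastigotes (parasite:macrophage 20:1) at 37 °C, 5% CO2, then washed. Compounds were applied for 72 h at 37 °C. Giemsa-stained amastigotes per 100 macrophages gave IC50; N = 1−3.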"}, "Leishmania donovani [9]": {"tested_on": "Leishmania donovani", "test": "Antimicrobial activity against pentamidine-resistant Leishmania donovani AG83PentR50 promastigote assessed as inhibition of parasite growth after 72 hrs by MTS assay", "type": "functional, organism-based", "conditions": "AG83PentR50, 72 h", "how_it_was_run": "(§2)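 Promastigotes were grown in Schneider's medium pH 6.9 with 10% heat-inactivated FBS at 27 °C, seeded at 1 × 10^5 per well, and exposed to serial concentrations for 72 h at 27 °C. Compounds were in DMSO (≤1% final) or water. MTS:PMS (20:1) was added for 4 h, then OD490 was read. Survival was % of untreated control; IC50 = concentration halving OD; N = 1−4.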"}, "Leishmania donovani [10]": {"tested_on": "Leishmania donovani", "test": "Antimicrobial activity against SSG-resistant Leishmania donovani 39 promastigote assessed as inhibition of parasite growth after 72 hrs by MTS assay", "type": "functional, organism-based", "conditions": "Leishmania donovani, 39, 72 h", "how_it_was_run": "as §2"}, "Leishmania donovani [11]": {"tested_on": "Leishmania donovani", "test": "Antimicrobial activity against wild-type Leishmania donovani AG83 promastigote assessed as inhibition of parasite growth after 72 hrs by MTS assay", "type": "functional, organism-based", "conditions": "AG83, 72 h", "how_it_was_run": "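Promastigotes were grown in Schneider's medium pH 6.9 with 10% heat-inactivated FBS at 27 °C, seeded at 1 × 10^5 per well, and exposed to serial concentrations for 72 h at 27 °C. Compounds were in DMSO (≤1% final) or water. MTS:PMS (20:1) was added for 4 h, then OD490 was read.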"}},
  "note": "Calls of active or inactive are those of the source. The rule behind the calls is not given here.",
  "data": [
    {"smiles": "O=c1cc(-c2ccc(OCCOCCN(CCOCCOc3ccc(-c4cc(=O)c5ccccc5o4)cc3)Cc3ccncc3)cc2)oc2ccccc12", "values": [
      {"measurement": "Ratio IC50", "setting": "Leishmania donovani [1]", "result": 3},
      {"measurement": "selectivity ratio", "setting": "[2]", "result": "> 140"},
      {"measurement": "inhibition", "setting": "Leishmania donovani [3]", "result": "Active"},
      {"measurement": "selectivity ratio", "setting": "[4]", "result": "> 419"},
      {"measurement": "selectivity ratio", "setting": "[5]", "result": "> 677"},
      {"measurement": "selectivity ratio", "setting": "[6]", "result": "> 440"},
      {"measurement": "IC50", "setting": "[7]", "result": "> 88000", "unit": "nM"},
      {"measurement": "IC50", "setting": "RAW264.7", "result": "> 100000", "unit": "nM"},
      {"measurement": "IC50", "setting": "Leishmania donovani [8]", "result": 630, "unit": "nM"},
      {"measurement": "IC50", "setting": "Leishmania donovani [9]", "result": 130, "unit": "nM"},
      {"measurement": "IC50", "setting": "Leishmania donovani [10]", "result": 210, "unit": "nM"},
      {"measurement": "IC50", "setting": "Leishmania donovani [11]", "result": 200, "unit": "nM"}
    ]}
  ]
}
